Laboratory results taken from ChEMBL document CHEMBL1141402 (J Med Chem, 2007).
Calls of active or inactive are those of the source. Residues, ends and D or L forms follow the SMILES beside them.

What was measured:
Mu-type opioid receptor [1] = target: Mu-type opioid receptor (Homo sapiens, UniProt P35372); experiment: Activity at mu opioid receptor assessed as increase in calcium level in CHO cells by aequorin luminescence based calcium assay; assay type: functional, cell-based
[2] = target: T1, Delta-type opioid receptor (Homo sapiens, UniProt P41143); experiment: Activity at delta opioid receptor assessed as increase in calcium level in CHO cells by aequorin luminescence based calcium assay; assay type: functional, cell-based
Mu-type opioid receptor [3] = target: Mu-type opioid receptor (Cavia porcellus, UniProt P97266); experiment: Agonist activity at mu opioid receptor by inhibition of electrically evoked muscle contraction in guinea pig ileum; assay type: functional, tissue-based
[4] = target: Delta-type opioid receptor (Mus musculus) (UniProt P32300); experiment: (§1) Agonist activity at delta opioid receptor by inhibition of electrically evoked muscle contraction in isolated mouse vas deferens; assay type: functional, tissue-based
Outline: (§2)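 Mouse vas deferens from adult male Swiss Webster mice (30-50 g), killed by cervical dislocation. Field stimulation used 1 ms pulse trains at 0.15 Hz. IC50 taken from the twitch-height reduction across doses.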

[5] = target: Mu-type opioid receptor (Cavia porcellus) (UniProt P97266); experiment: Antagonist activity at mu opioid receptor by inhibition of TAPP-induced muscle contraction in guinea pig ileum; assay type: functional, tissue-based
[6] = target: Delta-type opioid receptor (Mus musculus) (UniProt P32300); experiment: Antagonist activity at delta opioid receptor by inhibition of DPDPE-induced muscle contraction in isolated mouse vas deferens; assay type: functional, tissue-based
Mus musculus [7] = species on record: Mus musculus; experiment: Antagonist effect on endomorphin-2-induced paw licking in Swiss Albino mouse by hot plate method; assay type: functional, organism-based
Outline: (§3)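 Mice dosed i.c.v. into the left lateral ventricle, drugs dissolved in 0.9% NaCl; test compound given against endomorphin-2 (3 µg/animal) or DAMGO. Placed on a 55 ± 0.5 °C hot plate 5 min after injection. Latencies to paw licking, rearing and jumping recorded with a 240 s cut-off and expressed as %MPE from control (saline) and test latencies. 10 mice per group; two-way ANOVA with Student-Newman-Keuls.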

Mus musculus [8] = species on record: Mus musculus; experiment: Antagonist effect on endomorphin-2-induced rearing in Swiss Albino mouse by hot plate method; assay type: functional, organism-based; outline: as §3
Mus musculus [9] = species on record: Mus musculus; experiment: Antagonist effect on endomorphin-2-induced jumping in Swiss Albino mouse by hot plate method; assay type: functional, organism-based; outline: as §3
Mus musculus [10] = species on record: Mus musculus; experiment: Antagonist effect on DAMGO-induced paw licking in Swiss Albino mouse by hot plate method; assay type: functional, organism-based; outline: as §3
Mus musculus [11] = species on record: Mus musculus; experiment: Antagonist effect on DAMGO-induced rearing in Swiss Albino mouse by hot plate method; assay type: functional, organism-based; outline: as §3
Mus musculus [12] = species on record: Mus musculus; experiment: Antagonist effect on DAMGO-induced jumping in Swiss Albino mouse by hot plate method; assay type: functional, organism-based; outline: as §3
Mu-type opioid receptor [13] = target: Mu-type opioid receptor (Rattus norvegicus, UniProt P33535); experiment: Displacement of [3H]DAMGO from mu opioid receptor in rat brain membrane; assay type: cell membranes
Outline: (§4)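 Rat brain membranes incubated for 2 h at 0 °C with [3H]DAMGO (0.72 nM; µ) or [3H]DSLET (0.78 nM; δ). IC50 read from log dose-displacement curves. […] Three to four determinations.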

Mus musculus [14] = species on record: Mus musculus; experiment: Antinociceptive activity in Swiss Albino mouse assessed as effect on paw licking by hot plate method at 10 ug; assay type: functional
Outline: (§5)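 Mice given peptide i.c.v. in 0.9% NaCl, then put on a 55 ± 0.5 °C hot plate 5 min later. Latencies to paw licking, rearing and jumping recorded with a 240 s cut-off and converted to %MPE against saline control latencies. 10 mice per group; one-way ANOVA with Student-Newman-Keuls post hoc.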

Mus musculus [15] = species on record: Mus musculus; experiment: Antinociceptive activity in Swiss Albino mouse assessed as effect on rearing by hot plate method at 10 ug; assay type: functional; outline: as §5
Mus musculus [16] = species on record: Mus musculus; experiment: Antinociceptive activity in Swiss Albino mouse assessed as effect on jumping by hot plate method at 10 ug; assay type: functional; outline: as §5
[17] = target: Mu-type opioid receptor (Cavia porcellus) (UniProt P97266); experiment: Agonist activity at mu opioid receptor by inhibition of TAPP-induced muscle contraction in guinea pig ileum at upto 10 uM; assay type: functional, tissue-based
Outline: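 A 2-3 cm segment taken at least 10 cm from the ileocecal junction and mounted in a 20 mL bath of modified Krebs' buffer (NaCl 150, KCl 4.3, CaCl2 1.25, MgCl2 1.0, NaH2PO4 1.7, NaHCO3 25.0, glucose 11.0 mM). Buffer gassed with 95% O2/5% CO2 at 37 °C. Stimulated at 10 pulses/min, 4 ms each, with force-transducer recording. IC50 obtained by regression of the concentration-response curve.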

[18] = target: Delta-type opioid receptor (Mus musculus, UniProt P32300); experiment: as §1; assay type: functional, tissue-based; outline: as §2
[19] = target: Delta-type opioid receptor (Rattus norvegicus, UniProt P33533); experiment: Displacement of [3H]DSLET from delta opioid receptor in rat brain membrane; assay type: cell membranes; outline: as §4
[20] = target: T1, Delta-type opioid receptor; experiment: Antagonist activity against delta opioid receptor assessed as effect on deltorphin-2-induced calcium response in CHO cells by aequorin luminescence based calcium assay; assay type: functional, cell-based; settings: read-out: pA2 (converted)
Outline: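 CHO cells expressing DOR and aequorin. Compounds in BSA medium, then 25 000 cells injected per well. Luminescence recorded for 30 s, cells lysed with 0.3% Triton X-100 and read for a further 15 s. Signal given as fractional luminescence (agonist peak over agonist plus lysis total), from concentration-response curves. Three independent experiments, each in duplicate.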

T1 sequence (P41143 whole entry): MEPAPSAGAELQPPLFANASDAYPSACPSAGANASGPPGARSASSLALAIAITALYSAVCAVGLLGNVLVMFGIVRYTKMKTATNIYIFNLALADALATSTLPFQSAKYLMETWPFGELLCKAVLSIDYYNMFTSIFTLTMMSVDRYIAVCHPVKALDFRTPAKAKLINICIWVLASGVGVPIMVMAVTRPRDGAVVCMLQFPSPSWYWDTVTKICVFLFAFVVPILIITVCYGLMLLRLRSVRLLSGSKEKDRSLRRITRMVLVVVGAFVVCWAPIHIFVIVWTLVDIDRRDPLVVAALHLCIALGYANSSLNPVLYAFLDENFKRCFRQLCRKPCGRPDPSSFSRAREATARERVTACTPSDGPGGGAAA
Chain of Mu-type opioid receptor (Rattus norvegicus, UniProt P33535) (P33535 whole entry): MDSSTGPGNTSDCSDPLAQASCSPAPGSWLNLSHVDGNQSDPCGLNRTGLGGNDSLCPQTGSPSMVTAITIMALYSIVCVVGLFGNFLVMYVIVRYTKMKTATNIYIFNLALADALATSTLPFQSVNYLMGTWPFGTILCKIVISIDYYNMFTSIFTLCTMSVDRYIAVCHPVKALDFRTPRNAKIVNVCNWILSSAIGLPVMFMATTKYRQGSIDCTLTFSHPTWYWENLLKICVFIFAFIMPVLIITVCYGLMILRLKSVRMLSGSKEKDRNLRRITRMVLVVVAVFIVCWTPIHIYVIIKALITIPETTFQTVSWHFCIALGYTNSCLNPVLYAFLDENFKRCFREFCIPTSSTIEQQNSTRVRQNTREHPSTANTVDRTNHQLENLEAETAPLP
Chain of Mu-type opioid receptor (Homo sapiens, UniProt P35372) (P35372 whole entry): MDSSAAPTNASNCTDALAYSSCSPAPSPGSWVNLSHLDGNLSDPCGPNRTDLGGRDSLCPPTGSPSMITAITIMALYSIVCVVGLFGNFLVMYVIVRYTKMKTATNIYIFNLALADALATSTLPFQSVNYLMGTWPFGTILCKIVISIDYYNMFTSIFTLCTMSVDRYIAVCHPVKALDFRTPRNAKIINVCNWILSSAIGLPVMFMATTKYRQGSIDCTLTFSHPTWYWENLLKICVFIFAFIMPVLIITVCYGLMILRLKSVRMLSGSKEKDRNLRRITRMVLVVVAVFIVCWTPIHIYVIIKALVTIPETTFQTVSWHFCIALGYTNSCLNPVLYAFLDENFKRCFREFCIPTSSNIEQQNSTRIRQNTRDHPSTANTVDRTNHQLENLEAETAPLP
Chain of Mu-type opioid receptor (Cavia porcellus) (P97266 whole entry): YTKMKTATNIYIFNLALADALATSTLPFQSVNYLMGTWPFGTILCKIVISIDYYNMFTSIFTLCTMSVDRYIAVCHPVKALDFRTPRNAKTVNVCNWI
Chain of Mu-type opioid receptor (Cavia porcellus, UniProt P97266) (P97266 whole entry): as above
Chain of Delta-type opioid receptor (Mus musculus) (P32300 whole entry): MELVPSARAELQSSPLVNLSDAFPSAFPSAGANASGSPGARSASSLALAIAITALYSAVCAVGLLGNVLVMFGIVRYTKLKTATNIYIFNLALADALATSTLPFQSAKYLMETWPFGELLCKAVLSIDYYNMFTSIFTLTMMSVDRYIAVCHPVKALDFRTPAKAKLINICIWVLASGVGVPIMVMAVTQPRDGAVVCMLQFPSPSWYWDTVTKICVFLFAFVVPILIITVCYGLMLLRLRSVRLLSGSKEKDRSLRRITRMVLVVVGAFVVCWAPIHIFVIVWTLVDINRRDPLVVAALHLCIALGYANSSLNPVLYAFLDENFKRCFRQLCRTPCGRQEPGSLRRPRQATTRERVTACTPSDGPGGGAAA
Chain of Delta-type opioid receptor (Rattus norvegicus, UniProt P33533) (P33533 whole entry): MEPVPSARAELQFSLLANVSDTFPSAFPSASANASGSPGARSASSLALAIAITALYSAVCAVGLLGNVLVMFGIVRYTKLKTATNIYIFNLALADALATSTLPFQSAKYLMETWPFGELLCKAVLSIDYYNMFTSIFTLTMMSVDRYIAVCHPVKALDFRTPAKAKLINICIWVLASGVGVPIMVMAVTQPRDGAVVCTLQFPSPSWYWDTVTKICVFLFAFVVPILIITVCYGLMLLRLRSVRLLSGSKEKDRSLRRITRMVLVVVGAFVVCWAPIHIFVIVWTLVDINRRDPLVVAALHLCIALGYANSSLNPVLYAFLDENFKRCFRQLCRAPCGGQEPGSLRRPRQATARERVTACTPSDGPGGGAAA
Chain of Delta-type opioid receptor (Mus musculus, UniProt P32300) (P32300 whole entry): as the sequence (P32300 whole entry) above

Structure (SMILES): NC(=O)[C@@H](Cc1cccc2ccccc12)NC(=O)[C@H](Cc1c[nH]c2ccccc12)NC(=O)[C@@H]1CCCN1C(=O)[C@@H](N)Cc1ccc(O)cc1
- EC50 (Mu-type opioid receptor [1]): 82.1 nM
- EC50 [2]: > 1000 nM
- IC50 (Mu-type opioid receptor [3]): 4.18 µM
- Activity ([4]; filed as partial agonist): Partial agonist

Structure (SMILES): Cc1cc(C[C@H](N)C(=O)N2CCC[C@H]2C(=O)N[C@@H](Cc2ccccc2)C(=O)N[C@H](Cc2cccc3ccccc23)C(N)=O)cc(C)c1O
- Ke [5]: 14.9 nM
- Ke [6]: 227 nM
- Activity (Mus musculus [7]): Dose-dependent effect
- Activity (Mus musculus [8]): Dose-dependent effect
- Activity (Mus musculus [9]): Dose-dependent effect
- Activity (Mus musculus [10]): Dose-dependent effect
- Activity (Mus musculus [11]): Dose-dependent effect
- Activity (Mus musculus [12]): Dose-dependent effect

Structure (SMILES): Cc1cc(O)cc(C)c1C[C@H](N)C(=O)N1CCC[C@H]1C(=O)N[C@@H](Cc1c[nH]c2ccccc12)C(=O)N[C@H](Cc1ccc2ccccc2c1)C(N)=O (HELM PEPTIDE1{[Cc1cc(O)cc(C)c1C[C@H](N)C(=O)[*:2]].P.W.[O=C([C@@H](Cc1ccc2ccccc2c1)N[*:1])[*:2]].[am]}$$$$V2.0) [listing 1 of 2 here]
- EC50 [2]: 29.3 nM
- Ki (Mu-type opioid receptor [13]): 2.38 nM

Structure (SMILES): Cc1cc(O)cc(C)c1C[C@H](N)C(=O)N1CCC[C@H]1C(=O)N[C@@H](Cc1c[nH]c2ccccc12)C(=O)N[C@H](Cc1ccc2ccccc2c1)C(N)=O (HELM PEPTIDE1{[Cc1cc(O)cc(C)c1C[C@H](N)C(=O)[*:2]].P.W.[O=C([C@@H](Cc1ccc2ccccc2c1)N[*:1])[*:2]].[am]}$$$$V2.0) [listing 2 of 2 here]
- Activity (Mus musculus [14]): 0.17%
- Activity (Mus musculus [15]): 0.49%
- Activity (Mus musculus [16]): 0.58%

Structure (SMILES): Cc1cc(O)cc(C)c1C[C@H](N)C(=O)N1CCC[C@H]1C(=O)N[C@@H](Cc1ccccc1)C(=O)N[C@H](Cc1ccc2ccccc2c1)C(N)=O (HELM PEPTIDE1{[Cc1cc(O)cc(C)c1C[C@H](N)C(=O)[*:2]].P.F.[O=C([C@@H](Cc1ccc2ccccc2c1)N[*:1])[*:2]].[am]}$$$$V2.0)
- EC50 [2]: 15.5 nM
- Ke [5]: 5.86 nM
- Ke [6]: 250 nM
- Ki (Mu-type opioid receptor [13]): 1.52 nM
- Activity (Mus musculus [14]): 0.09%
- Activity (Mus musculus [15]): 0.18%
- Activity (Mus musculus [16]): 1.54%
- Activity (Mus musculus [7]): Dose-dependent effect
- Activity (Mus musculus [8]): Dose-dependent effect
- Activity (Mus musculus [9]): Dose-dependent effect
- Activity (Mus musculus [10]): Dose-dependent effect
- Activity (Mus musculus [11]): Dose-dependent effect
- Activity (Mus musculus [12]): Dose-dependent effect
- Activity [17]: inactive

Structure (SMILES): NC(=O)[C@@H](Cc1ccc2ccccc2c1)NC(=O)[C@H](Cc1ccccc1)NC(=O)[C@@H]1CCCN1C(=O)[C@@H](N)Cc1ccc(O)cc1 (HELM PEPTIDE1{Y.P.F.[O=C([C@@H](Cc1ccc2ccccc2c1)N[*:1])[*:2]].[am]}$$$$V2.0)
- EC50 [2]: > 1000 nM
- Ke [5]: 1260 nM
- Activity [4]: inactive
- Activity (Mus musculus [14]): 0.13%
- Activity (Mus musculus [15]): 0.09%
- Activity (Mus musculus [16]): 2.5%

Structure (SMILES): NC(=O)[C@@H](Cc1cccc2ccccc12)NC(=O)[C@H](Cc1ccccc1)NC(=O)[C@@H]1CCCN1C(=O)[C@@H](N)Cc1ccc(O)cc1
- EC50 [2]: > 1000 nM
- Ke [5]: 1250 nM
- IC50 [18]: > 10 µM
- Activity (Mus musculus [14]): 0%
- Activity (Mus musculus [15]): 0.31%
- Activity (Mus musculus [16]): 0.8%

Structure (SMILES): Cc1cc(O)cc(C)c1C[C@H](N)C(=O)N1CCC[C@H]1C(=O)N[C@@H](Cc1ccccc1)C(=O)N[C@H](Cc1cccc2ccccc12)C(N)=O [listing 1 of 2 here]
- Activity (Mus musculus [14]): 0.13%
- Activity (Mus musculus [15]): 1.06%
- Activity (Mus musculus [16]): 2.73%

Structure (SMILES): Cc1cc(O)cc(C)c1C[C@H](N)C(=O)N1CCC[C@H]1C(=O)N[C@@H](Cc1ccccc1)C(=O)N[C@H](Cc1cccc2ccccc12)C(N)=O [listing 2 of 2 here]
- EC50 [2]: 3.55 nM
- Ki (Mu-type opioid receptor [13]): 1.24 nM
- Ki [19]: 27.1 nM

Structure (SMILES): NC(=O)[C@@H](Cc1ccc2ccccc2c1)NC(=O)[C@H](Cc1c[nH]c2ccccc12)NC(=O)[C@@H]1CCCN1C(=O)[C@@H](N)Cc1ccc(O)cc1
- EC50 (Mu-type opioid receptor [1]): 248 nM
- EC50 [2]: > 1000 nM
- IC50 (Mu-type opioid receptor [3]): 3.47 µM
- IC30 [4]: 4.18 µM
- Activity ([4]; filed as partial agonist): Partial agonist

Structure (SMILES): Cc1cc(C[C@H](N)C(=O)N2CCC[C@H]2C(=O)N[C@@H](Cc2c[nH]c3ccccc23)C(=O)N[C@H](Cc2ccc3ccccc3c2)C(N)=O)cc(C)c1O
- Ke [5]: 8.27 nM
- Activity ([4]; filed as partial agonist): Partial agonist
- Activity (Mus musculus [7]): Dose-dependent effect
- Activity (Mus musculus [8]): Dose-dependent effect
- Activity (Mus musculus [9]): Dose-dependent effect
- Activity (Mus musculus [10]): Dose-dependent effect
- Activity (Mus musculus [11]): Dose-dependent effect
- Activity (Mus musculus [12]): Dose-dependent effect
- Activity [17]: inactive

Structure (SMILES): Cc1cc(C[C@H](N)C(=O)N2CCC[C@H]2C(=O)N[C@@H](Cc2c[nH]c3ccccc23)C(=O)N[C@H](Cc2cccc3ccccc23)C(N)=O)cc(C)c1O
- Ke [6]: 62.4 nM

Structure (SMILES): Cc1cc(O)cc(C)c1C[C@H](N)C(=O)N1CCC[C@H]1C(=O)N[C@@H](Cc1c[nH]c2ccccc12)C(=O)N[C@H](Cc1cccc2ccccc12)C(N)=O [listing 1 of 2 here]
- Activity (Mus musculus [14]): 5.35%
- Activity (Mus musculus [15]): 10.6%
- Activity (Mus musculus [16]): 23.2%

Structure (SMILES): NC(=O)[C@H](Cc1ccccc1)NC(=O)[C@H](Cc1c[nH]c2ccccc12)NC(=O)[C@@H]1CCCN1C(=O)[C@@H](N)Cc1ccc(O)cc1 [ENDOMORPHIN-1]
- Activity (Mus musculus [14]): 5.99%
- Activity (Mus musculus [15]): 12%
- Activity (Mus musculus [16]): 40.8%

Structure (SMILES): Cc1cc(O)cc(C)c1C[C@H](N)C(=O)N1CCC[C@H]1C(=O)N[C@@H](Cc1c[nH]c2ccccc12)C(=O)N[C@H](Cc1cccc2ccccc12)C(N)=O [listing 2 of 2 here]
- EC50 (Mu-type opioid receptor [1]): 1.15 nM
- Kb [20]: 2.57 nM
- IC50 (Mu-type opioid receptor [3]): 0.0158 µM
